Key:
[1] = test system: Rattus norvegicus; experiment: Mean sodium excretion in rats when compound administered at 5 mg/kg po and vehicle dosed at 19.74 umol/kg; type: ADME, organism-based; design: dose 5 mg/kg, route oral; settings: in vivo
Summary of the method: (§1)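 Male Sprague-Dawley rats (HC/CFY, 175-200 g) fasted and water-deprived 18 h before and during the test. Dosed by gavage at 2.5-160 mg/kg in 1% carboxymethyl cellulose/0.1% Tween 80, 0.5 mL/100 g bw. Immediately hydrated with water (2.5 mL/100 g bw, po). Urine collected 6 h in metabolic cages; Na+ and K+ by flame photometry; mean mequiv/6 h/kg bw; nonpaired Student t-test.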

[2] = test system: Rattus norvegicus; experiment: Mean potassium excretion in rats when compound administered at 0 mg/kg po and vehicle dosed at 0 umol/kg; type: ADME, organism-based; design: dose 0 mg/kg, route oral; settings: in vivo
Summary of the method: (§2)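 Male Sprague-Dawley rats (HC/CFY, 175-200 g), no food or water for 18 h before and during the test. Single gavage dose (2.5-160 mg/kg; vehicle 1% carboxymethyl cellulose/0.1% Tween 80, 0.5 mL/100 g bw), then distilled water 2.5 mL/100 g bw po. Individual metabolic cages, 6 h urine. K+ by flame photometry, Cl- colorimetric, as mequiv/6 h/kg bw; unpaired Student t-test vs control.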

[3] = test system: Rattus norvegicus; experiment: Urinary sodium 2 hr after the compound was administered 125 mg/kg po in rat; type: ADME, organism-based, Urine; design: dose 125 mg/kg, route oral; settings: in vivo
Summary of the method: (§3)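 Onset and duration study in fasted, water-loaded male Sprague-Dawley rats housed two per metabolic cage, six pairs per group. Single oral dose given, then water 2.5 mL/100 g po. Urine volume and sodium (flame photometry) measured over 0-1, 1-2, 2-3, 3-4 and 4-6 h intervals. Mean values compared with vehicle by Student t-test.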

[4] = test system: Rattus norvegicus; experiment: Mean Chlorine excretion in rats when compound administered at 80 mg/kg po and vehicle dosed at 315.88 umol/kg; type: ADME, organism-based; design: dose 80 mg/kg, route oral; settings: in vivo; summary of the method: as §2
[5] = test system: Rattus norvegicus; experiment: Mean potassium excretion in rats when compound administered at 80 mg/kg po and vehicle dosed at 315.88 umol/kg; type: ADME, organism-based; design: dose 80 mg/kg, route oral; settings: in vivo; summary of the method: as §1
[6] = test system: Rattus norvegicus; experiment: Volume of urine 1 hr after the compound was administered 125 mg/kg po in rat; type: ADME, organism-based; design: dose 125 mg/kg, route oral; settings: in vivo
Summary of the method: (§4)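 Onset/duration protocol: male Sprague-Dawley rats (HC/CFY, 175-200 g), food and water withdrawn for 18 h before and during the test. Single gavage dose in 1% carboxymethyl cellulose/0.1% Tween 80 (0.5 mL/100 g bw), then distilled water load (2.5 mL/100 g bw po). Two rats per metabolic cage, six pairs per group. Urine collected at 0-1, 1-2, 2-3, 3-4 and 4-6 h; Na+ by flame photometry. Vehicle controls; nonpaired Student t-test.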

[7] = test system: Rattus norvegicus; experiment: Mean potassium excretion in rats when compound administered at 40 mg/kg po and vehicle dosed at 157.94 umol/kg; type: ADME, organism-based; design: dose 40 mg/kg, route oral; settings: in vivo; summary of the method: as §1
[8] = test system: Rattus norvegicus; experiment: Mean sodium excretion in rats when compound administered at 160 mg/kg po and vehicle dosed at 631.76 umol/kg; type: ADME, organism-based; design: dose 160 mg/kg, route oral; settings: in vivo; summary of the method: as §1
[9] = test system: Rattus norvegicus; experiment: Mean Chlorine excretion in rats when compound administered at 0 mg/kg po and vehicle dosed at 0 umol/kg; type: ADME, organism-based; design: dose 0 mg/kg, route oral; settings: in vivo
[10] = test system: Rattus norvegicus; experiment: Dose required to produce an excretion of 2 mequiv of Na+/kg bw/6h vs control groups; type: functional
Summary of the method: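 Male Sprague-Dawley rats (HC/CFY, 175-200 g), fasted and water-deprived 18 h before and during the test. Compound dosed by gavage in 1% carboxymethyl cellulose/0.1% Tween 80, then water load 2.5 mL/100 g bw po. Urine collected 6 h in metabolic cages; Na+ by flame photometry. Effective doses vs vehicle controls derived by linear regression of dose-response data.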

[11] = test system: Rattus norvegicus; experiment: Mean potassium excretion in rats when compound administered at 10 mg/kg po and vehicle dosed at 39.48 umol/kg; type: ADME, organism-based; design: dose 10 mg/kg, route oral; settings: in vivo; summary of the method: as §2
[12] = test system: Rattus norvegicus; experiment: Urinary sodium 4 hr after the compound was administered 125 mg/kg po in rat; type: ADME, organism-based, Urine; design: dose 125 mg/kg, route oral; settings: in vivo; summary of the method: as §3
[13] = test system: Rattus norvegicus; experiment: Mean Chlorine excretion in rats when compound administered at 40 mg/kg po and vehicle dosed at 157.94 umol/kg; type: ADME, organism-based; design: dose 40 mg/kg, route oral; settings: in vivo; summary of the method: as §2
[14] = test system: Rattus norvegicus; experiment: Mean Chlorine excretion in rats when compound administered at 5 mg/kg po and vehicle dosed at 19.74 umol/kg; type: ADME, organism-based; design: dose 5 mg/kg, route oral; settings: in vivo; summary of the method: as §2
[15] = test system: Rattus norvegicus; experiment: Mean potassium excretion in rats when compound administered at 2.5 mg/kg po and vehicle dosed at 9.87 umol/kg; type: ADME, organism-based; design: dose 2.5 mg/kg, route oral; settings: in vivo; summary of the method: as §2
[16] = test system: Rattus norvegicus; experiment: Mean urinary output in rats when compound administered at 160 mg/kg po and vehicle dosed at 631.76 umol/kg; type: ADME, organism-based, Urine; design: dose 160 mg/kg, route oral; settings: in vivo
Summary of the method: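 Water-loaded male Sprague-Dawley rats (HC/CFY, 175-200 g) fasted and without water for 18 h. Oral gavage of 2.5-160 mg/kg in 1% CMC with 0.1% Tween 80, then distilled water 2.5 mL/100 g po. Urine collected 6 h in metabolic cages, mean output in mL/6 h/kg bw. Unpaired Student t-test against vehicle; dose-response by linear regression.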

[17] = test system: Rattus norvegicus; experiment: Mean potassium excretion in rats when compound administered at 160 mg/kg po and vehicle dosed at 631.76 umol/kg; type: ADME, organism-based; design: dose 160 mg/kg, route oral; settings: in vivo; summary of the method: as §2
[18] = test system: Rattus norvegicus; experiment: Post dosing time interval of maximum activity; type: functional
Summary of the method: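 Interval of peak activity taken from timed urine collections (0-1, 1-2, 2-3, 3-4, 4-6 h) after a single oral dose in water-loaded fasted rats, […]. Urine volume and Na+ excretion followed over time.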

[19] = test system: Rattus norvegicus; experiment: Volume of urine 4 hr after the compound was administered 125 mg/kg po in rat; type: ADME, organism-based; design: dose 125 mg/kg, route oral; settings: in vivo; summary of the method: as §4
[20] = test system: Rattus norvegicus; experiment: Mean sodium excretion in rats when compound administered at 10 mg/kg po and vehicle dosed at 39.48 umol/kg; type: ADME, organism-based; design: dose 10 mg/kg, route oral; settings: in vivo; summary of the method: as §1
[21] = Acute toxicity in mice when given po; type: organism-based; settings: mouse, in vivo, read-out: DL50 (the source's name)
Summary of the method: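 Male Swiss mice (SPF, HC/CFLP strain, 20–25 g), oral dosing; mortality followed over 15 days; LD50 derived by the Litchfield and Wilcoxon method.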

[22] = test system: Rattus norvegicus; experiment: Volume of urine 3h after the compound was administered 125 mg/kg po in rat; type: ADME, organism-based; design: dose 125 mg/kg, route oral; settings: in vivo; summary of the method: as §4
[23] = test system: Rattus norvegicus; experiment: Volume of urine 2 hr after the compound was administered 125 mg/kg po in rat; type: ADME, organism-based; design: dose 125 mg/kg, route oral; settings: in vivo; summary of the method: as §4

For `Nc1nc(N)c2nc(-c3ccccc3)c(N)nc2n1`, the Na [1] was 2.28 m equiv 6hr-1 kg-1 (body weight)-1, the K [2] was 0.5 m equiv 6hr-1 kg-1 (body weight)-1 and the “Urinary Na+” value [3] was 0.16 m equiv. The Cl- [4] was 2.8 m equiv 6hr-1 kg-1 (body weight)-1, the K [5] was 0.14 m equiv 6hr-1 kg-1 (body weight)-1 and the Urine volume [6] was 0.48 mL. The K [7] was 0.18 m equiv 6hr-1 kg-1 (body weight)-1, the Na [8] was 3.32 m equiv 6hr-1 kg-1 (body weight)-1 and the Cl- [9] was 0.88 m equiv 6hr-1 kg-1 (body weight)-1. The ED2 [10] was 3.8 mg/kg, the K [11] was 0.18 m equiv 6hr-1 kg-1 (body weight)-1 and the “Urinary Na+” value [12] was 0.15 m equiv. The Cl- [13] was 2.83 m equiv 6hr-1 kg-1 (body weight)-1, the Cl- [14] was 1.55 m equiv 6hr-1 kg-1 (body weight)-1 and the K [15] was 0.32 m equiv 6hr-1 kg-1 (body weight)-1. For the same compound, the V [16] was 52 ml 6hr-1 (kg of body weight)-1, the K [17] was 0.21 m equiv 6hr-1 kg-1 (body weight)-1 and the Time [18] was 6 h. The Urine volume [19] was 1.78 mL, the Na [20] was 2.61 m equiv 6hr-1 kg-1 (body weight)-1 and the LD50 [21] was 344 mg/kg. It also gave a Urine volume [22] of 2.73 mL and a Urine volume [23] of 3.2 mL.
